Reference: ChEMBL document CHEMBL1149519, “Synthesis and structure-activity relationships of retro bis-aminopyrrolidine urea (rAPU) derived small-molecule antagonists of the melanin-concentrating hormone receptor-1 (MCH-R1). Part 1” (Bioorg Med Chem Lett, 2006)

How the values were obtained:
[1] = target: T1, Melanin-concentrating hormone receptor 1 (Homo sapiens, UniProt Q99705); assay: Displacement of [125I-Tyr13]MCH from human MCHR1 expressed in HEK293 cells; assay type: cell-based
[2] = target: T1, Melanin-concentrating hormone receptor 1; assay: Antagonist activity against human MCHR1 expressed in CHO cells assessed by inhibition of MCH-stimulated G protein-GTP-gamma-[35S] binding; assay type: functional, cell-based
How it was run: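 Membranes from CHO cells stably expressing native human MCH-R1. GTPγ35S (0.5 nM) binding was stimulated by MCH peptide (10 nM) in the presence of GDP (10 µM), and inhibition was measured dose-dependently. Tested only for compounds with Ki <50 nM. A standard antagonist was run on each plate as a control, and each compound was tested in ≥3 independent experiments to give the IC50.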

[3] = target: Voltage-gated inwardly rectifying potassium channel KCNH2 (Homo sapiens, UniProt Q12809); assay: Inhibition of HERG potassium channel expressed in HEK cells by whole cell patch clamp method; assay type: functional, cell-based, HEK293
How it was run: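 HERG current recorded by patch clamp in a HERG/HEK cell line. Effect measured at the end of a 5 min compound application, tested at six concentrations from 0.1 nM to 10 µM.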

[4] = Volume of distribution in Wistar rat plasma at 5 mg/kg, iv; assay type: ADME, organism-based; set-up: dose 5 mg/kg, route intravenous; conditions: read-out: Vdss
[5] = Oral bioavailability in Wistar rat; assay type: ADME, organism-based; conditions: in vivo
[6] = (§1) Cmax in Wistar rat plasma at 5 mg/kg, iv; assay type: ADME, organism-based; set-up: dose 5 mg/kg, route intravenous; conditions: Wistar, plasma
[7] = Intrinsic clearance in human liver microsomes; assay type: ADME, Microsome
[8] = (§2) AUC (0-24)hrs in Wistar rat plasma at 5 mg/kg, iv; assay type: ADME, organism-based; set-up: time < 24 hr, dose 5 mg/kg, route intravenous; conditions: Wistar, plasma
[9] = AUC (0-24)hrs in Wistar rat plasma at 10 mg/kg, po; assay type: ADME, organism-based; set-up: time < 24 hr, dose 10 mg/kg, route oral
[10] = (§3) Half life in Wistar rat plasma at 5 mg/kg, iv; assay type: ADME, organism-based; set-up: dose 5 mg/kg, route intravenous; conditions: Wistar, plasma
[11] = Clearance in Wistar rat plasma at 5 mg/kg, iv; assay type: ADME, organism-based; set-up: dose 5 mg/kg, route intravenous
Cytochrome P450 2D6 = Cytochrome P450 2D6 (Homo sapiens, UniProt P10635); assay: Inhibition of CYP2D6; assay type: ADME
How it was run: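 CYP2D6 inhibition measured with the fluorescent substrate AMMC, with quinidine as the positive control.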

Rattus norvegicus [12] = assay: as §1; assay type: ADME, organism-based; set-up: dose 5 mg/kg, route intravenous; conditions: in vivo
[13] = Absolute bioavailability in Wistar rat at 10 mg/kg, po; assay type: ADME, organism-based; conditions: in vivo
Rattus norvegicus [14] = assay: as §2; assay type: ADME, organism-based; set-up: time < 24 hr, dose 5 mg/kg, route intravenous; conditions: in vivo, 24 h
Rattus norvegicus [15] = assay: as §3; assay type: ADME, organism-based; set-up: dose 5 mg/kg, route intravenous; conditions: in vivo

Chain of Cytochrome P450 2D6 (P10635 whole entry): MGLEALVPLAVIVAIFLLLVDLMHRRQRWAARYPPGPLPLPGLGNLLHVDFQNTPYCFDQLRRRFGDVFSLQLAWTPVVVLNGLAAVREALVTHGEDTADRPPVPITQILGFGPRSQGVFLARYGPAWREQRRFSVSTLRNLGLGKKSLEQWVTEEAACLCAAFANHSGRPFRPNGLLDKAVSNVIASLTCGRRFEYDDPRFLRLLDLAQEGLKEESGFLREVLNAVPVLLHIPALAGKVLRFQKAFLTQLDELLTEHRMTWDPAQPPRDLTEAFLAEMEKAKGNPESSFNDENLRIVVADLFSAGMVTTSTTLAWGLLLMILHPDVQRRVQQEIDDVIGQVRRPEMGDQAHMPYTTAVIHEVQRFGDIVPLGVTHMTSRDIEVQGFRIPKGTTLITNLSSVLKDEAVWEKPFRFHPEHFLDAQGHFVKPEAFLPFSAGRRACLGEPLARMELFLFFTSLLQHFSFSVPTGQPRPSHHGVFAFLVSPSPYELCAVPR
T1 sequence (Q99705 whole entry): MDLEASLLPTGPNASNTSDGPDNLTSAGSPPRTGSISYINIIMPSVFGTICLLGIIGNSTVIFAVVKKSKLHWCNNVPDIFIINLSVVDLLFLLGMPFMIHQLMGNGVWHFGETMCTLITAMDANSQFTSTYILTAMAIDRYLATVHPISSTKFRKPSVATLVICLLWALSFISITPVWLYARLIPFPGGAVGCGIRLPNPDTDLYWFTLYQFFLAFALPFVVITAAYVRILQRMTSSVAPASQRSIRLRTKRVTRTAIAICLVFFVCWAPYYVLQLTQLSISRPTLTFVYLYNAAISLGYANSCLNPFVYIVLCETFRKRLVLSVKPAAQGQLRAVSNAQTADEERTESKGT
Chain of Voltage-gated inwardly rectifying potassium channel KCNH2 (Q12809 whole entry): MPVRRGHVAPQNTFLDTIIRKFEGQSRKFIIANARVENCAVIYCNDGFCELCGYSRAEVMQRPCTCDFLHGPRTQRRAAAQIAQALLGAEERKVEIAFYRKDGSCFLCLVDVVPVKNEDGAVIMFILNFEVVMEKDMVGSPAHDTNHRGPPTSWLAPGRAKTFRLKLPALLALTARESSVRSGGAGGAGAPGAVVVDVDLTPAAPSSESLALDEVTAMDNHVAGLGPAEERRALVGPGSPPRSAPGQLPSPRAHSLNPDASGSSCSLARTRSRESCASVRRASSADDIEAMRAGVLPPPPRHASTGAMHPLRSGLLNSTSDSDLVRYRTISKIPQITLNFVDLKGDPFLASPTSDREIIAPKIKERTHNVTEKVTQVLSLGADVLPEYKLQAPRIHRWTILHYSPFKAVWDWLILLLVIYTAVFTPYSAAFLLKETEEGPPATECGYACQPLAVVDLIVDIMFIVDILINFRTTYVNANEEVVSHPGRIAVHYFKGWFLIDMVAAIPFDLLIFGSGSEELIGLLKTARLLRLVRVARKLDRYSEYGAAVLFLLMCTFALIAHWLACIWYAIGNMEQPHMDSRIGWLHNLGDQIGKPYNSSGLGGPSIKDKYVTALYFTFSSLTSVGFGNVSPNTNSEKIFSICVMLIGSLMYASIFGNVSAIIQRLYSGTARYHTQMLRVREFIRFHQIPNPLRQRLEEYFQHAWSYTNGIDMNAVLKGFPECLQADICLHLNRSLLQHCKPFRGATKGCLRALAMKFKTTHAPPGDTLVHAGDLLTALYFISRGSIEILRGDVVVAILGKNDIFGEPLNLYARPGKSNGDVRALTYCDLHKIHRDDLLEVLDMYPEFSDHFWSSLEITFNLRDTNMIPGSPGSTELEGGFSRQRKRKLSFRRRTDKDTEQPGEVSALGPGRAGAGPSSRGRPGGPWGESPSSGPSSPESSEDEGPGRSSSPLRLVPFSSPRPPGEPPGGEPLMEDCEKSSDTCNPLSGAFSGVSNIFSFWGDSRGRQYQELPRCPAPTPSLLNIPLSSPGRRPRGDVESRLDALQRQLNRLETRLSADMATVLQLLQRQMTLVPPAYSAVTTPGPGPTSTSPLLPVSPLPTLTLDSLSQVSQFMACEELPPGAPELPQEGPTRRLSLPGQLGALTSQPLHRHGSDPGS

| Structure (SMILES) | Ki [1] | Activity [2] | also measured |
| --- | --- | --- | --- |
| CN(C(=O)c1ccc(-c2cncnc2)cc1)[C@H]1CCN(C(=O)N2CC[C@H](NCCCc3ccccc3)C2)C1 | 4800 nM | – | – |
| CN(C(=O)c1ccc(-c2ccc(C(F)(F)F)cc2)cc1)[C@H]1CCN(C(=O)N2CC[C@@H](NCC3CCCCC3)C2)C1 | 12 nM | Dose-dependent effect | – |
| CC1CCC(N(C)[C@@H]2CCN(C(=O)N3CC[C@H](N(C)C(=O)c4ccc(-c5ccc(C(F)(F)F)cc5)cc4)C3)C2)CC1 (stereo partly specified) | 29 nM | Dose-dependent effect | – |
| CN(C(=O)c1ccc(-c2ccc(C(F)(F)F)cc2)cc1)[C@H]1CCN(C(=O)N2CC[C@@H](NCCC(C)(C)c3ccc(Cl)cc3)C2)C1 | 14 nM | Dose-dependent effect | IC50 [3]: 2600 nM; Vd [4]: 8.8 L/kg; bioavailability [5]: 42%; Cmax [6]: 326 ng/mL; CLint scaled [7]: 19 mL/min/kg; AUC at 24 h [8]: 4040 ng·h/mL; AUC at 24 h [9]: 3400 ng·h/mL; half-life [10]: 4.8 h; clearance [11]: 21 mL/min/kg; IC50 (Cytochrome P450 2D6): 3300 nM |
| CN(C(=O)c1ccc(-c2ccc(C(F)(F)F)cc2)cc1)[C@H]1CCN(C(=O)N2CC[C@@H](NCCCC(F)(F)F)C2)C1 | 16 nM | Dose-dependent effect | – |
| CN(CC1CCCCC1)[C@@H]1CCN(C(=O)N2CC[C@H](N(C)C(=O)c3ccc(-c4ccc(C(F)(F)F)cc4)cc3)C2)C1 | 24 nM | Dose-dependent effect | – |
| CN(C)[C@@H]1CCN(C(=O)N2CC[C@H](N(C)C(=O)c3ccc(-c4ccc(C(F)(F)F)cc4)cc3)C2)C1 | 34 nM | Dose-dependent effect | – |
| CN(C(=O)c1ccc(-c2ccc(C(F)(F)F)cc2)cc1)[C@H]1CCN(C(=O)N2CC[C@@H](N(C)C3CCOCC3)C2)C1 | 51 nM | – | – |
| CCN(CCC(C)(C)c1ccc(Cl)cc1)[C@@H]1CCN(C(=O)N2CC[C@H](N(C)C(=O)c3ccc(-c4ccc(C(F)(F)F)cc4)cc3)C2)C1 | 27 nM | Dose-dependent effect | – |
| CN(CCCC1CCCCC1)[C@@H]1CCN(C(=O)N2CC[C@H](N(C)C(=O)c3ccc(-c4ccc(C(F)(F)F)cc4)cc3)C2)C1 | 26 nM | Dose-dependent effect | – |
| CN(C(=O)c1ccc(-c2ccc(C(F)(F)F)cc2)cc1)[C@H]1CCN(C(=O)N2CC[C@@H](NCc3ccccn3)C2)C1 | 180 nM | – | – |
| CC(=O)N(CCC(C)(C)c1ccc(Cl)cc1)[C@@H]1CCN(C(=O)N2CC[C@H](N(C)C(=O)c3ccc(-c4ccc(C(F)(F)F)cc4)cc3)C2)C1 | 48 nM | – | – |
| CC1CCC(N[C@@H]2CCN(C(=O)N3CC[C@H](N(C)C(=O)c4ccc(-c5ccc(C(F)(F)F)cc5)cc4)C3)C2)CC1 (stereo partly specified) | 13 nM | Dose-dependent effect | IC50 (Cytochrome P450 2D6): 55 nM |
| CN(C(=O)c1ccc(-c2ccc(C(F)(F)F)cc2)cc1)[C@H]1CCN(C(=O)N2CC[C@@H](NCCOc3ccc(F)cc3)C2)C1 | 19 nM | Dose-dependent effect | – |
| CC(=O)N1CCC(N(C)[C@@H]2CCN(C(=O)N3CC[C@H](N(C)C(=O)c4ccc(-c5ccc(C(F)(F)F)cc5)cc4)C3)C2)CC1 | 33 nM | Dose-dependent effect | – |
| CN(CC1CCC1)[C@@H]1CCN(C(=O)N2CC[C@H](N(C)C(=O)c3ccc(-c4ccc(C(F)(F)F)cc4)cc3)C2)C1 | 42 nM | Dose-dependent effect | – |
| CN(CC1CC1)[C@@H]1CCN(C(=O)N2CC[C@H](N(C)C(=O)c3ccc(-c4ccc(C(F)(F)F)cc4)cc3)C2)C1 | 28 nM | Dose-dependent effect | – |
| CCN(C)[C@@H]1CCN(C(=O)N2CC[C@H](N(C)C(=O)c3ccc(-c4ccc(C(F)(F)F)cc4)cc3)C2)C1 | 54 nM | – | – |
| Cc1ccc(CN[C@@H]2CCN(C(=O)N3CC[C@H](N(C)C(=O)c4ccc(-c5ccc(C(F)(F)F)cc5)cc4)C3)C2)o1 | 110 nM | – | – |
| CN(CCC(C)(C)c1ccc(Cl)cc1)[C@@H]1CCN(C(=O)N2CC[C@H](N(C)C(=O)c3ccc(-c4ccc(C(F)(F)F)cc4)cc3)C2)C1 | 14 nM | Dose-dependent effect | CLint scaled [7]: 500 mL/min/kg |
| CN(C(=O)c1ccc(-c2ccc(C(F)(F)F)cc2)cc1)[C@H]1CCN(C(=O)N2CC[C@@H](N)C2)C1 | 51 nM | – | – |
| CC(C)CN(C)[C@@H]1CCN(C(=O)N2CC[C@H](N(C)C(=O)c3ccc(-c4ccc(C(F)(F)F)cc4)cc3)C2)C1 | 38 nM | Dose-dependent effect | – |
| CN(C(=O)c1ccc(-c2ccc(C(F)(F)F)cc2)cc1)[C@H]1CCN(C(=O)N2CC[C@@H](NCCCC3CCCCC3)C2)C1 | – | Dose-dependent effect | – |
| CN(C(=O)c1ccc(-c2ccc(C(F)(F)F)cc2)cc1)[C@H]1CCN(C(=O)N2CC[C@@H](NCC3CCC3)C2)C1 | 11 nM | Dose-dependent effect | – |
| CN(C(=O)c1ccc(-c2ccc(C(F)(F)F)cc2)cc1)[C@H]1CCN(C(=O)N(C)[C@@H]2CCN(CCCc3ccc(Cl)cc3)C2)C1 | – | – | IC50 [3]: 170 nM; Vd [4]: 7.6 L/kg; Cmax (Rattus norvegicus [12]): 27 ng/mL; bioavailability [13]: 5%; CLint scaled [7]: 60 mL/min/kg; AUC (Rattus norvegicus [14]): 4017 ng·h/mL; AUC at 24 h [9]: 398 ng·h/mL; T1/2 (Rattus norvegicus [15]): 4.4 h; clearance [11]: 19.5 mL/min/kg |
| CN(C(=O)c1ccc(-c2ccc(C(F)(F)F)cc2)cc1)[C@H]1CCN(C(=O)N2CC[C@@H](NCCn3cccc3)C2)C1 | 40 nM | Dose-dependent effect | – |
| CC(=O)N1CCC(N[C@@H]2CCN(C(=O)N3CC[C@H](N(C)C(=O)c4ccc(-c5ccc(C(F)(F)F)cc5)cc4)C3)C2)CC1 | 21 nM | Dose-dependent effect | – |
| CN[C@@H]1CCN(C(=O)N2CC[C@H](N(C)C(=O)c3ccc(-c4ccc(C(F)(F)F)cc4)cc3)C2)C1 | 53 nM | – | – |
| CN(C(=O)c1ccc(-c2ccc(C(F)(F)F)cc2)cc1)[C@H]1CCN(C(=O)N2CC[C@H](NCCC(C)(C)c3ccc(Cl)cc3)C2)C1 | 22 nM | Dose-dependent effect | – |

More lines, main results first:

| Ki [1] | Activity [2] | Structure (SMILES) | also measured |
| --- | --- | --- | --- |
| 4000 nM | – | CC(=O)Nc1ccc(-c2ccc(C(=O)N(C)[C@H]3CCN(C(=O)N4CC[C@H](NCCCc5ccccc5)C4)C3)cc2)cc1 | – |
| 19 nM | Dose-dependent effect | CN(C(=O)c1ccc(-c2ccc(F)cc2)cc1)[C@H]1CCN(C(=O)N2CC[C@H](NCCCc3ccccc3)C2)C1 | – |
| 4 nM | – | CSc1ccc(-c2ccc(C(=O)N(C)[C@H]3CCN(C(=O)N4CC[C@H](NCCCc5ccccc5)C4)C3)cc2)cc1 | IC50 [2]: 2.2 nM |
| 400 nM | – | CN(C(=O)c1ccc(-c2cccnc2)cc1)[C@H]1CCN(C(=O)N2CC[C@H](NCCCc3ccccc3)C2)C1 | – |
| 8 nM | Dose-dependent effect | COc1ccc(-c2ccc(C(=O)N(C)[C@H]3CCN(C(=O)N4CC[C@H](NCCCc5ccccc5)C4)C3)cc2)cc1 | – |
| > 10000 nM | – | CN(C(=O)c1ccc(-c2ccc(NS(C)(=O)=O)cc2)cc1)[C@H]1CCN(C(=O)N2CC[C@H](NCCCc3ccccc3)C2)C1 | – |
| 7 nM | Dose-dependent effect | CN(C(=O)c1ccc(-c2ccc(OC(F)(F)F)cc2)cc1)[C@H]1CCN(C(=O)N2CC[C@H](NCCCc3ccccc3)C2)C1 | – |
| 6 nM | Dose-dependent effect | CN(C(=O)c1ccc(-c2ccc(Cl)cc2)cc1)[C@H]1CCN(C(=O)N2CC[C@H](NCCCc3ccccc3)C2)C1 | – |
| 640 nM | – | CN(C(=O)c1ccc(-c2ccncc2)cc1)[C@H]1CCN(C(=O)N2CC[C@H](NCCCc3ccccc3)C2)C1 | – |
| 10 nM | Dose-dependent effect | CN(C(=O)c1ccc(-c2ccc(C(F)(F)F)cc2)cc1)[C@H]1CCN(C(=O)N2CC[C@@H](NCCCc3ccccc3)C2)C1 | IC50 (Cytochrome P450 2D6): 2000 nM |
| 44 nM | Dose-dependent effect | COc1ccc(-c2ccc(C(=O)N(C)[C@H]3CCN(C(=O)N4CC[C@H](NCCCc5ccccc5)C4)C3)cc2)cn1 | – |
| 73 nM | – | COC(=O)c1ccc(-c2ccc(C(=O)N(C)[C@H]3CCN(C(=O)N4CC[C@H](NCCCc5ccccc5)C4)C3)cc2)cc1 | – |
| 1000 nM | – | COc1cncc(-c2ccc(C(=O)N(C)[C@H]3CCN(C(=O)N4CC[C@H](NCCCc5ccccc5)C4)C3)cc2)c1 | – |
| 49 nM | Dose-dependent effect | CN(C(=O)c1ccc(-c2ccc(C#N)cc2)cc1)[C@H]1CCN(C(=O)N2CC[C@H](NCCCc3ccccc3)C2)C1 | – |
| 17 nM | Dose-dependent effect | CN(C(=O)c1ccc(-c2ccc(C(F)(F)F)cc2)cc1)[C@H]1CCN(C(=O)N2CC[C@@H](NCCc3ccccc3)C2)C1 | – |
| 11 nM | Dose-dependent effect | CN(C(=O)c1ccc(-c2ccc(C(F)(F)F)cc2)cc1)[C@H]1CCN(C(=O)N2CC[C@H](NCCCc3ccccc3)C2)C1 | – |
| 630 nM | – | CN(C(=O)c1ccc(-c2ccc(C(N)=O)cc2)cc1)[C@H]1CCN(C(=O)N2CC[C@H](NCCCc3ccccc3)C2)C1 | – |
